Tests used:
Homo sapiens [1] = species on record: Homo sapiens; assay: Selectivity ratio of Ki for progesterone receptor (unknown origin) to Ki for glucocorticoid receptor (unknown origin)
Androgen receptor = biological target: T1, Androgen receptor (Homo sapiens, UniProt P10275); assay: Binding affinity to androgen receptor (unknown origin) by fluorescence polarization assay
T1 sequence (P10275 whole entry): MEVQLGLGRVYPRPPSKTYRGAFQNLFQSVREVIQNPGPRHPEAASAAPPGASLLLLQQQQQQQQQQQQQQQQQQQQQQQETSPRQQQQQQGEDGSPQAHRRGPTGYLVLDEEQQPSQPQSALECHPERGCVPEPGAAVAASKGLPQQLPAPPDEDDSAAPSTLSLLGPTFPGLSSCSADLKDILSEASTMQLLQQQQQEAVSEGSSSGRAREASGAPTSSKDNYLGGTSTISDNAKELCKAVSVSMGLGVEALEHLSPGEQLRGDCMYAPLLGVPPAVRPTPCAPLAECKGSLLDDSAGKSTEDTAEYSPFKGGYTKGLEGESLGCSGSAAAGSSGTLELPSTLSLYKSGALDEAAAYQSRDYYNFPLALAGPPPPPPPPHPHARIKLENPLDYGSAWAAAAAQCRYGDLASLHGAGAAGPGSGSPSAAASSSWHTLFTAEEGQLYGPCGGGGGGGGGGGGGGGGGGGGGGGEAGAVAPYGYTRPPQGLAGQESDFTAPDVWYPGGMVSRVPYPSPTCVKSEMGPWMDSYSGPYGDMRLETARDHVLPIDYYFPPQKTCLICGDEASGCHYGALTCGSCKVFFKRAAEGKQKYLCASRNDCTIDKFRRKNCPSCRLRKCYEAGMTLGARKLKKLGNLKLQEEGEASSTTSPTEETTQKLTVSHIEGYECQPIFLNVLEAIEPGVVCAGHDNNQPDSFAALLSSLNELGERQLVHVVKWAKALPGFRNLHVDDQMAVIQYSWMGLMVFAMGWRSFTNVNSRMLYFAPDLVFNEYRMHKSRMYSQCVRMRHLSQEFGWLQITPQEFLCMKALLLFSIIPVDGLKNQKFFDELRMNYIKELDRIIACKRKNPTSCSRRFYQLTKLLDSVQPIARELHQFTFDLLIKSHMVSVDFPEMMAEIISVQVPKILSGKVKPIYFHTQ
Procedure, shortened: (§1)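 Fluorescence polarization competition between test compound and a fluorescently labeled ligand for full-length receptor or its ligand binding domain. IC50 from a four-parameter logistic fit of the polarization signal, converted to Ki with Cheng–Prusoff […]. Means of duplicate experiments.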

Homo sapiens [2] = species on record: Homo sapiens; assay: Selectivity ratio of Ki for androgen receptor (unknown origin) to Ki for glucocorticoid receptor (unknown origin)
Progesterone receptor = biological target: T2, Progesterone receptor (Homo sapiens, UniProt P06401); assay: Binding affinity to progesterone receptor (unknown origin) by fluorescence polarization assay; procedure, shortened: as §1
T2 sequence (P06401 whole entry): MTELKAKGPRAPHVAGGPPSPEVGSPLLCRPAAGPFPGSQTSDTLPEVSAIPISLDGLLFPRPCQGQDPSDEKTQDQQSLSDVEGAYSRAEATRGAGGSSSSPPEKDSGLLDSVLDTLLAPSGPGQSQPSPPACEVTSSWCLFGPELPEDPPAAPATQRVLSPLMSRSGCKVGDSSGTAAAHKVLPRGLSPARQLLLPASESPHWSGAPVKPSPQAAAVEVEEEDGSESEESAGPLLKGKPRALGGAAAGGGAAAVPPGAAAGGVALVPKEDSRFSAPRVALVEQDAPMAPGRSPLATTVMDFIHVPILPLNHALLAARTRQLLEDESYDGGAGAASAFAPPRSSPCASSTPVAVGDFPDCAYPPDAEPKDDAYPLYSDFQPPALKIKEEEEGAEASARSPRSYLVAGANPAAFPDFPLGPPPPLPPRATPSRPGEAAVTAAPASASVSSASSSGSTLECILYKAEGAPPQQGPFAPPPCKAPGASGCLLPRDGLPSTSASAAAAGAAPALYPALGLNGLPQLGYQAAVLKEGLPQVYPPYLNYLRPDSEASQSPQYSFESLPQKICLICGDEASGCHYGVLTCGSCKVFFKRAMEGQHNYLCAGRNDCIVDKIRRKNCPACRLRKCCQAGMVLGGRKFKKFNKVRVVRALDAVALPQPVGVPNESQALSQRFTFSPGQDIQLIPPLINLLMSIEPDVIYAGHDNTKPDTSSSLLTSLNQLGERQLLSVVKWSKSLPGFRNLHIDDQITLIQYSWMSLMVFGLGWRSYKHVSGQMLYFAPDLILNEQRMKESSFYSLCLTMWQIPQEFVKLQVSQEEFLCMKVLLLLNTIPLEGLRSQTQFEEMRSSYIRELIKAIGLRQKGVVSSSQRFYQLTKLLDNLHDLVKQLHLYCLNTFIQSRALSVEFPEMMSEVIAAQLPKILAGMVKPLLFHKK

[3] = biological target: T3, Mineralocorticoid receptor (Homo sapiens, UniProt P08235); assay: Agonist activity at mineralocorticoid receptor in human A549 cells; assay type: cell-based
T3 sequence (P08235 whole entry): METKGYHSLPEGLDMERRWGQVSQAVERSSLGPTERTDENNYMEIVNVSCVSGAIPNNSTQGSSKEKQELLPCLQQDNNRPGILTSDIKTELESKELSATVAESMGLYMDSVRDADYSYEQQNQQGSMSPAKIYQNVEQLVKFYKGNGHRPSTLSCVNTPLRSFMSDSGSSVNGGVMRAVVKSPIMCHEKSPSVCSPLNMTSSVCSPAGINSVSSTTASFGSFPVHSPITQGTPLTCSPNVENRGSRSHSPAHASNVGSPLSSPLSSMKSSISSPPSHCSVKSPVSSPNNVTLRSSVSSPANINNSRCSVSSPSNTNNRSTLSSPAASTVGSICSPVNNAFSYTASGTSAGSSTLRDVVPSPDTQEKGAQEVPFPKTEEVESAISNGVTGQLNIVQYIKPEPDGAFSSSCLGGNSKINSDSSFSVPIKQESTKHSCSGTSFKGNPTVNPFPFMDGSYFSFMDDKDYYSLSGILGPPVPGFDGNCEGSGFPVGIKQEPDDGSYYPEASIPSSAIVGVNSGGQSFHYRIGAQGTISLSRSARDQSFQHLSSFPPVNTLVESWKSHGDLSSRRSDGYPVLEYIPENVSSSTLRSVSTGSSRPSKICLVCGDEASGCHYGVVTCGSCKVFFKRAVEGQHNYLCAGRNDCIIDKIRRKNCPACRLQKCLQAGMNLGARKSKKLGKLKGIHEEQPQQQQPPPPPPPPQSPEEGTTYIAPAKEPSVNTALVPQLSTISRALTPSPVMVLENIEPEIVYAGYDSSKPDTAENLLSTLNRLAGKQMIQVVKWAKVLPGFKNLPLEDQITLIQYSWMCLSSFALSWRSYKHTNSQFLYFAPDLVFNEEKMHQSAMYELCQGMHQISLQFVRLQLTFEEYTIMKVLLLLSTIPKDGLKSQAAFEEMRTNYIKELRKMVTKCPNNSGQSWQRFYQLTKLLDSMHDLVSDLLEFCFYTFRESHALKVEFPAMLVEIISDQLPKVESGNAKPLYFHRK
Procedure, shortened: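 Cellular agonist assay in an A549 line with aldosterone as positive control. EC50 taken relative to % maximal efficacy. Means of duplicate experiments.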

Row | Compound | Ratio Ki (Homo sapiens [1]) | Ki (Androgen receptor) | Ratio Ki (Homo sapiens [2]) | Ki (Progesterone receptor) | EC50 [3]
1 | CC(C)(C(=O)Nc1nncs1)[C@@H](c1ccccc1)c1ccc2c(cnn2-c2ccc(F)cc2)c1 | 10 | > 25000 nM | > 1000 | 107 nM | > 5000 nM
2 | CC(C)(C(=O)Nc1nncs1)[C@H](c1ccccc1)c1ccc2c(cnn2-c2ccc(F)cc2)c1 | 10 | > 25000 nM | > 1000 | 56 nM | > 5000 nM
